The results in this text go back to paper PMC9463373 (Heliyon, 2022).

Molecules are shown by their SMILES. “Also recorded” adds a separate entry of the source.

The subject of data set [1] is Escherichia coli AG100. The experiment in a line: Real-time ethidium bromide accumulation assay. It counts as cell-based. The following applies: E. coli AG100, ethidium bromide accumulation, minute 60, positive control 50 μM. A digest of the protocol: (§1)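 Bacteria were grown to OD600 0.6 (E. coli AG100 in LB; S. aureus in TSB), PBS-washed and resuspended in PBS. Test compound at ½ MIC (100 μM if MIC >100) in PBS with 2 μg/mL EB, mixed 1:1 with the suspension. Fluorescence (ex 525/em 615 nm) read each minute for 1 h. Positive controls: CCCP 50 μM (E. coli), reserpine 25 μM (S. aureus). RFI taken from the accumulation curves.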

The test system of data set [2] is Staphylococcus aureus ATCC. Nature of the data set: Real-time ethidium bromide accumulation assay. The class given is cell-based. A digest of the protocol:
as §1

The test system of data set [3] is multidrug resistant COLO 320 colonic adenocarcinoma cells overexpressing the ABCB1 transporter. The experiment in a line: Checkerboard combination assay with doxorubicin. It counts as cell-based, human. The following applies: for effects with doxorubicin (in words): at certain / particular concentrations; for Type of interaction / Combination index (CI): with doxorubicin; for Combination index (CI): CI at ED50. A digest of the protocol:
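Test compounds diluted against doxorubicin in a checkerboard on ABCB1-overexpressing COLO 320 cells (RPMI 1640, 10% heat-inactivated FBS), 6 × 10³ cells/well. Incubated 72 h at 37 °C in 5% CO2. MTT added for 4 h, then SDS in 0.01 M HCl overnight. OD read at 540/630 nm. CI at ED₅₀ by Chou-Talalay median-effect: CI <1 synergism, =1 additive, >1 antagonism.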

Data set [4] deals with P-glycoprotein (Homo sapiens, UniProt P08183). The experiment in a line: Rhodamine 123 retention by flow cytometry. The class given is cell-based. Summed up:
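COLO 205 (parental) and multidrug-resistant COLO 320 cells at 2×10^6/mL in serum-free RPMI 1640. Test compound preincubated 10 min at room temperature, then rhodamine 123 (5.2 µM final) added for 20 min at 37 °C. Cells washed twice and resuspended in PBS. FL-1 mean fluorescence read by flow cytometry against an untreated baseline. Tariquidar positive control at 0.2 µM final. FAR = (MDR treated/MDR control)/(parental treated/parental control).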
A general note: A flow cytometer gives signals particle by particle.

[5] abbreviates: minute 60, ½ MIC concentration (or 100 μM).
The mark [6] stands for this setting: ratio 23.2:1, starting concentration 200 μM.
[7] abbreviates: ratio 46.4:1, starting concentration 200 μM.
Where [8] appears, read: ratio 92.8:1, starting concentration 200 μM.
[9] abbreviates: ratio 185.6:1, starting concentration 200 μM.
Where [10] appears, read: ratio 371.2:1, starting concentration 200 μM.
Setting [11] is: ratio 742.5:1, starting concentration 200 μM.
The mark [12] stands for this setting: concentration 2 μM, rhodamine 123.
Setting [13] is: concentration 2 μM, rhodamine 123, COLO 320 vs COLO 205.
Where [14] appears, read: concentration 20 μM, rhodamine 123.
Setting [15] is: concentration 20 μM, rhodamine 123, COLO 320 vs COLO 205.
[16] abbreviates: concentration 0.2 μM, positive control, rhodamine 123.
Setting [17] is: ratio 17.42:1, starting concentration 150 μM.
Setting [18] is: ratio 34.84:1, starting concentration 150 μM.
Setting [19] is: ratio 69.68:1, starting concentration 150 μM.
[20] abbreviates: ratio 139.36:1, starting concentration 150 μM.
The mark [21] stands for this setting: ratio 278.72:1, starting concentration 150 μM.
Where [22] appears, read: ratio 557.44:1, starting concentration 150 μM.
The mark [23] stands for this setting: ratio 18.4:1, starting concentration 80 μM.
Where [24] appears, read: ratio 36.8:1, starting concentration 80 μM.
[25] abbreviates: ratio 73.6:1, starting concentration 80 μM.
Setting [26] is: ratio 147.2:1, starting concentration 80 μM.
Setting [27] is: ratio 294.4:1, starting concentration 80 μM.

Chain of P-glycoprotein (P08183 whole entry): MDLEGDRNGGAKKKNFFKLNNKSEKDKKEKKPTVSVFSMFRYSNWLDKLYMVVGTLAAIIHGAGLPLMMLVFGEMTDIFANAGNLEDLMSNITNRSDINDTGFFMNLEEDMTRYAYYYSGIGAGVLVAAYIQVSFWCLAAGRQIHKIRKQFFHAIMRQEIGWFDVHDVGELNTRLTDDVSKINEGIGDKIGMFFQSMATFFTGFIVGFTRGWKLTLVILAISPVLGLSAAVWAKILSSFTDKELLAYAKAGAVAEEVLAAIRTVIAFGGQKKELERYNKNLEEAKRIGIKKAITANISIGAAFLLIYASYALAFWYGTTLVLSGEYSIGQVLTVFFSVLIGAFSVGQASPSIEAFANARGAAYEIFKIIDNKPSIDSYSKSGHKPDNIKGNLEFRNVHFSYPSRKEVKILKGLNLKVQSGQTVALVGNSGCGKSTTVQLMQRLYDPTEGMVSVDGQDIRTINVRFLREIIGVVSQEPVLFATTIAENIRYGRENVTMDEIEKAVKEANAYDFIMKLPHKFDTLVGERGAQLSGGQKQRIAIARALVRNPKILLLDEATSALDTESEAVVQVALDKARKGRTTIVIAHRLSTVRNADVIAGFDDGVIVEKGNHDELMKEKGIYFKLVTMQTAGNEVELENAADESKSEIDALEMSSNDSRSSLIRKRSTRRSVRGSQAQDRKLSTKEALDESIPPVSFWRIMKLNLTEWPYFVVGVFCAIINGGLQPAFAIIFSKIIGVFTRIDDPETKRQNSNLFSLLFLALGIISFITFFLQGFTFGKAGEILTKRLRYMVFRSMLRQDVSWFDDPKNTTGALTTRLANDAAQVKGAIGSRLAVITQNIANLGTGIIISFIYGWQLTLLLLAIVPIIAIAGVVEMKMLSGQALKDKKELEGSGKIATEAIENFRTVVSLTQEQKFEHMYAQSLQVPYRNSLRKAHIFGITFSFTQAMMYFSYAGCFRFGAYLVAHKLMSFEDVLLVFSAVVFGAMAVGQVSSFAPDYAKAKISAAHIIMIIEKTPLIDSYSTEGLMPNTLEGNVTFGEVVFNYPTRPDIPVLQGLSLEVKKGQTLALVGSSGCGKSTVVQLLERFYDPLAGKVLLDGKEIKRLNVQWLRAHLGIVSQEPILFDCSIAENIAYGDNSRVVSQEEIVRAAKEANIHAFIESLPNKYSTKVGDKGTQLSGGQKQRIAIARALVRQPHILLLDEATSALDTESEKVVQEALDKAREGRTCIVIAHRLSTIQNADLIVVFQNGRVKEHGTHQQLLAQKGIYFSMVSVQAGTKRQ

Consider `N#CC(C#N)=NNc1cccc(Cl)c1` [CCCP], for which the “relative fluorescence index (RFI)” value in data set [1] turned out to be 1.34.
With `COc1cc2ccc(=O)oc2cc1OC` [Compound 3, 6,7-dimethoxycoumarin], the “relative fluorescence index (RFI)” value in data set [2] (setting [5]) was found to be 1.04. Moreover, the “effects with doxorubicin (in words)” value in data set [3] was “synergistic effects; also recorded: antagonistic effects”. Besides, the Type of interaction entry in data set [3] (setting [6]) is “antagonism”; in data set [3] (setting [7]), “moderate antagonism”; in data set [3] (setting [8]), “moderate synergism”; in data set [3] (setting [9]), “moderate synergism”; in data set [3] (setting [10]), “synergism”; in data set [3] (setting [11]), “synergism”. The “Combination index (CI)” value in data set [3] (setting [6]) turned out to be 2.06; in data set [3] (setting [7]), 1.22; in data set [3] (setting [8]), 0.81; in data set [3] (setting [9]), 0.75; in data set [3] (setting [10]), 0.62; in data set [3] (setting [11]) it was 0.60. Moreover, the “FL-1 (mean fluorescence intensity of the cells)” value turned out to be 8.01 in data set [4] (setting [12]) and 15.60 in data set [4] (setting [14]). For the same compound, the entries for the “FAR (fluorescence activity ratio)” value in data set [4] (setting [13]) and in data set [4] (setting [15]) were 1.04 and 2.02, respectively.
For the compound `COC(=O)[C@H]1[C@H]2C[C@@H]3c4[nH]c5cc(OC)ccc5c4CCN3C[C@H]2C[C@@H](OC(=O)c2cc(OC)c(OC)c(OC)c2)[C@@H]1OC` [reserpine, reference compound], in data set [2] (minute 60, positive control 25 μM), the “relative fluorescence index (RFI)” value was found to be 2.77.
In the case of `COc1cc2c(cc1OC)CN(CCc1ccc(NC(=O)c3cc(OC)c(OC)cc3NC(=O)c3cnc4ccccc4c3)cc1)CC2` [Tariquidar, reference compound], in data set [4] (setting [16]), the “FAR (fluorescence activity ratio)” value is recorded as 11.44 and the “FL-1 (mean fluorescence intensity of the cells)” value came to 88.20.
As for `COc1c2ccoc2c(OCC=C(C)C)c2oc(=O)ccc12` [Compound 2, phellopterin], the “relative fluorescence index (RFI)” value in data set [2] (setting [5]) is recorded as 5.49. Moreover, the “effects with doxorubicin (in words)” value in data set [3] is “antagonistic effects”. The Type of interaction entry in data set [3] (setting [17]) is given as “Antagonism”; in data set [3] (setting [18]) it was “moderate antagonism”; in data set [3] (setting [19]) it was “moderate antagonism”; in data set [3] (setting [20]), “antagonism”; in data set [3] (setting [21]) it was “additive effect”; in data set [3] (setting [22]) it was “additive effect”. Moreover, the “Combination index (CI)” value in data set [3] (setting [17]) amounted to 2.31; in data set [3] (setting [18]), 1.40; in data set [3] (setting [19]) it was 1.33; in data set [3] (setting [20]), 1.54; in data set [3] (setting [21]) it was 1.05; in data set [3] (setting [22]), 1.03. Moreover, the “FL-1 (mean fluorescence intensity of the cells)” value in data set [4] (setting [12]) is listed as 11.10; in data set [4] (setting [14]) it was 20.30. Besides, the “FAR (fluorescence activity ratio)” value stood at 1.44 in data set [4] (setting [13]) and 2.63 in data set [4] (setting [15]).
As to `CC(C)=CCOc1c2occc2cc2ccc(=O)oc12` [Compound 1, imperatorin], the Type of interaction result in data set [3] (setting [17]) is “moderate antagonism”; in data set [3] (setting [18]) it was “additive effect”; in data set [3] (setting [19]), “moderate synergism”; in data set [3] (setting [20]) it was “moderate antagonism”; in data set [3] (setting [21]) it was “additive effect”; in data set [3] (setting [22]), “additive effect”. Also, the “Combination index (CI)” value in data set [3] (setting [17]) came out at 1.29; in data set [3] (setting [18]) it was 1.06; in data set [3] (setting [19]), 0.75; in data set [3] (setting [20]), 1.24; in data set [3] (setting [21]) it was 0.99; in data set [3] (setting [22]), 0.99. The “FL-1 (mean fluorescence intensity of the cells)” value stood at 11.30 in data set [4] (setting [12]) and 9.82 in data set [4] (setting [14]). For the same compound, the results for the “FAR (fluorescence activity ratio)” value in data set [4] (setting [13]) and in data set [4] (setting [15]) were 1.47 and 1.27, respectively.
For the compound `CC(C)=CCC/C(C)=C/COc1ccc2ccc(=O)oc2c1` [Compound 5, auraptene], the “effects with doxorubicin (in words)” value in data set [3] is listed as “antagonistic effects”. In addition, the “Combination index (CI)” value in data set [3] (ratio 9.2:1, starting concentration 80 μM) came to 3.16; in data set [3] (setting [23]), 8.37; in data set [3] (setting [24]), 1.13; in data set [3] (setting [25]) it was 1.72; in data set [3] (setting [26]), 2.06; in data set [3] (setting [27]) it was 5.30. Besides, the Type of interaction entry in data set [3] (setting [23]) is “strong antagonism”; in data set [3] (setting [24]), “slight antagonism”; in data set [3] (setting [25]) it was “antagonism”; in data set [3] (setting [26]), “antagonism”; in data set [3] (setting [27]), “strong antagonism”. Further, the entries for the “FL-1 (mean fluorescence intensity of the cells)” value in data set [4] (setting [12]) and in data set [4] (setting [14]) were 13.60 and 30.80, respectively. The “FAR (fluorescence activity ratio)” value in data set [4] (setting [13]) was found to be 1.76; in data set [4] (setting [15]) it was 4.00.
For `CC1(C)O[C@H]2CC(=O)OC[C@]23[C@H]2CC[C@@]4(C)[C@H](c5ccoc5)OC(=O)[C@H]5O[C@]54[C@]2(C)C(=O)C[C@@H]13` [Compound 9, limonin], the entries for the “FL-1 (mean fluorescence intensity of the cells)” value in data set [4] (setting [12]) and in data set [4] (setting [14]) were 2.92 and 10.00, respectively. The figures for the “FAR (fluorescence activity ratio)” value in data set [4] (setting [13]) and in data set [4] (setting [15]) were 0.38 and 1.30, respectively.
